NR1D1 modulator: modulators of human Rev-erb alpha DNA binding; 370,000 tested, 0.79% active; P20393; AID 1259318; activity, % at 10 µM; Rev-erbα–FITC-DNA binding, fluorescence polarization, 90 min;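 active = activity above about 14%, limit read from the data; passing the limit was not always enough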;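 also: 0% = DMSO wells with 35 nM protein and 100% = DMSO wells with 750 nM protein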
Target sequence (P20393 whole entry, looked up): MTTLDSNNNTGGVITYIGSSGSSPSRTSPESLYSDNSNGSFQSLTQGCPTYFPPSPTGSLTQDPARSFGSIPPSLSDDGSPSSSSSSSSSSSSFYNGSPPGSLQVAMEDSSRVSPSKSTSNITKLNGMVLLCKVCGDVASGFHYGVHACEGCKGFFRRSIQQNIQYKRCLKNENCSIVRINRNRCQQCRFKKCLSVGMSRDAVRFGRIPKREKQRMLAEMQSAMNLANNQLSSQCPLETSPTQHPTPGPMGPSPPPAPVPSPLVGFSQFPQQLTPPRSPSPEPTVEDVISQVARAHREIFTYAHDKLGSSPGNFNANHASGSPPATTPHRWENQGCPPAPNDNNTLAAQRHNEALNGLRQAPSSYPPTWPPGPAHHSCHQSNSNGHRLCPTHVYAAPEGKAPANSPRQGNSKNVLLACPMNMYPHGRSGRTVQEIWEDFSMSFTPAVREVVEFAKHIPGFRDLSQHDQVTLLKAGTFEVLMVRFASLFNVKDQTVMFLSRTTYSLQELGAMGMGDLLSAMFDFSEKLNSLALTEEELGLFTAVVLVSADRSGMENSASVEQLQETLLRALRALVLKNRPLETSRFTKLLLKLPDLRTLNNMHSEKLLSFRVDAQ
NR2E3 ag-1: human photoreceptor-specific nuclear receptor agonism. inhibition of corepressor binding, % at 3.98 µM. 360,000 tested, 0.35% active. AID 602229. CHO-S Gal4-NCOR/VP16-NR2E3 two-hybrid, luciferase. Q9Y5X4;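 active = inhibition above the mean of all tested compounds plus 3 SD, cut at about 70% in these data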;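 also: 0% = DMSO with NR2E3 transfected cells and 100% = cells lacking NR2E3 construct; higher means lower luciferase signal from less NR2E3 corepressor binding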
PG9 Ab binder: binds the HIV-1 gp120 antibody PG9; TR-FRET gp120-PG9 antibody binding; inhibition, % at 6.7 µM; 360,000 tested, 0.43% active; AID 624416; in the data active = inhibition above about 8.5%
GalR3 antag: blocks the human galanin receptor 3; inhibition, % at 3 µM; O60755; 360,000 tested, 0.44% active; HEK293 GalR3-CNG cAMP membrane potential fluorescence; galR3 body fused to GalR1 C-terminus;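 active = inhibition above the screen-wide average plus 3 SD, cut at about 13% in these data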;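 also: forskolin and galanin both at EC90 stimulate the cells; cAMP rise reported by CNG channel membrane potential dye signal; 0% = forskolin plus galanin with DMSO and 100% = forskolin alone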
NR2E3 ag-2: NR2E3 (human) agonism; GST-NR2E3/biotin-RetCOR TR-FRET, 1536-well; inhibition of corepressor binding, % at 4.78 µM; 320,000 tested, 0.12% active; AID 2300;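 active = percent inhibition above the cutoff of mean plus 3 SD of all tested compounds, set per screening campaign, cut at about 20% in these data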;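 also: 0% = DMSO wells and 100% = biotin wells as full block of FRET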
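Test system: GST-NR2E3 and biotin-RetCOR proteins | Quantity: 1.35 nM GST-tagged NR2E3 final | Medium: Tris pH 7.5 | Also added: 7 nM biotin-RetCOR | Dosing: Compound at 4.8 µM, single dose | Timing: 5 h at 4 °C | Detection: Time-resolved FRET | Read-out basis: Percent inhibition | Benchmarks: Biotin wells as high control, 0.6% DMSO wells as low control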
* = called active by the depositor; . = no result shown. Sampled rows, rich in hits. Any-hit rate of the full collection: about 1.8%.

SMILES | NR1D1 modulator | NR2E3 ag-1 | PG9 Ab binder | GalR3 antag | NR2E3 ag-2
CC(C)CC(CCOCCO)NC(=O)OCc1ccccc1[N+](=O)[O-] (centres undefined) | 1 | . | . | . | .
CCOC(=O)Cc1nc(N2CCN(C=O)CC2)c2c(C)c(C(=O)OCC)sc2n1 | 7 | . | . | . | .
CC1=C(C)/C(=N\OS(=O)(=O)c2ccccc2)C=CC1=O | . | 74* | . | . | 0
CC(=O)NS(=O)(=O)c1ccc(NC(=O)c2ccccc2C(=O)O)cc1 | 3 | . | . | . | .
Nc1nc2ccc(Cl)cc2cc1C(=O)NCc1ccccc1Br | -4 | . | . | . | .
C#CCN1C(=O)[C@]2(NCCc3c2[nH]c2ccc(OC)cc32)c2cc(F)ccc21 | 5 | . | . | . | .
Cc1ccc(Cl)cc1NS(=O)(=O)c1ccccc1 | 9 | -19 | -2 | -6 | .
Cc1cccc(C)c1NC(=O)CN(C)C(=O)c1cccc(S(=O)(=O)N2CCN(c3ccc(F)cc3)CC2)c1 | -5 | 11 | 1 | -7 | -1
CN(C)c1cccc(-c2cnc(N3CCC(C(N)=O)CC3)s2)c1 | 5 | . | . | . | .
CCCCOc1ccc(C(=O)NC2CCCCN(Cc3cccc(Cl)c3)C2=O)cc1 (centres undefined) | 10 | . | . | . | .
O=[N+]([O-])c1cc(Cl)c2cccnc2c1O | 7 | 102* | 0 | 4 | 0
CC(=O)Oc1ccccc1C(=O)C=Cc1cccc([N+](=O)[O-])c1 | -6 | -19 | 0 | 28* | .
CCN(C[C@H]1[C@@H](c2ccc(C3=CCCC3)cc2)[C@H](CO)N1C(=O)c1cccnc1)S(=O)(=O)c1ccccc1[N+](=O)[O-] | 0 | . | . | . | .
COc1ccc2oc(=O)c(-c3nc(C)cs3)cc2c1 | 2 | -65 | 13* | -5 | 3
COc1ccc(CS(=O)(=O)/C(Cl)=C(/Cl)C(=O)Nc2ccc(OC)nc2)cc1 | . | 74* | . | . | -3
Cn1c(=O)cc(OCCCC(=O)Nc2cc(Br)ccn2)c2ccccc21 | -6 | . | . | . | .
COc1cc(/C=N/NC(=O)c2cncc(Br)c2)cc([N+](=O)[O-])c1O | 5 | 11 | -2 | 25* | -2
COc1ccc(C2=Nn3c(nnc3C3CCCCC3)SC2)cc1 | -3 | . | . | . | .
CCOc1ccc(-n2c(-c3ccc(OC)cc3)c[n+]3c2CCCCC3)cc1 | -1 | 9 | 0 | 56* | 1
Cc1nn(CCc2nn[nH]n2)c2nc(C(F)(F)F)cc(C(F)(F)F)c12 | 4 | -14 | 1 | -3 | 4
COc1ccc(/C=C\C(=O)O[C@@H]2C(O)C(O[C@@H]3OC(C)[C@H](O[C@@H]4OCC(O[C@H]5O[C@H](CO)[C@@H](O)C(O)C5O)C(O)C4O)C(O)C3O)[C@H](OC(=O)[C@]34CCC(C)(C)C[C@@H]3C3=CCC5[C@@]6(C)CC(O)C(O[C@@H]7OC(CO)C(O)[C@H](O)[C@H]7O)[C@@](C)(C(=O)O)C6CC[C@@]5(C)[C@]3(CO)CC4)O[C@H]2C)cc1 (some centres undefined) | . | 96* | . | . | .
COc1ccc2[nH]c3c4c(ccc3c2c1)C(=O)C=CC4=O | -3 | -30 | 10* | -11 | .
CC(C)(C)OC(=O)NCCCCCNC(=O)c1nc[nH]c1C(=O)NCc1ccc(CNC(=O)OC(C)(C)C)cc1 | 1 | 79* | -1 | -3 | .
Cc1cc(Nc2cccc(Cl)c2)nc(-c2ccccc2O)n1 | 6 | 7 | 1 | -11 | -1
Cn1c2ccccc2c(=O)n2c(=O)c3ccccc3cc12 | . | . | . | . | 29*
SMILES | NR1D1 modulator | NR2E3 ag-1 | PG9 Ab binder | GalR3 antag | NR2E3 ag-2
CN1C(=O)C[C@@](C#N)(C(=O)N2CCCC2)[C@H]1c1ccccc1 | -3 | . | . | . | .
O=C(NC1CCCCN(Cc2cccc(F)c2)C1=O)c1ccc2ccccc2c1 (centres undefined) | 4 | . | . | . | .
CCn1c(C)nc2cc(-c3nc4n(n3)Cc3ccccc3-4)ccc21 | . | 97* | . | . | 2
CCc1cc2c(COC(=O)c3cc(S(=O)(=O)N4CCOCC4)ccc3F)cc(=O)oc2cc1O | 17 | -11 | 5 | 19* | -1
Cc1sc2nc(SCC(=O)NCCO)n(-c3ccccc3)c(=O)c2c1C | 0 | -3 | -1 | -6 | -1
CCN(CC)c1ccc(/C=C(/C#N)c2nc3ccc(C)cc3[nH]2)c(OC(C)C)c1 | . | -1 | -3 | -6 | -4
COCCn1c(C)cc(C2=NNC(=NC3CC3)SC2)c1C | -2 | 92* | 1 | -6 | -4
COc1cccc2cc3c(nc12)C[C@@H]1CCCC(=O)N2CCC[C@@]12C3 | 0 | . | . | . | .
C=C1C(=O)C=C2CN(C(=O)c3ccccc3)[C@@](Cc3ccc(F)cc3)(C(=O)OC)[C@@H]12 | . | 72* | . | . | 0
O=C(Oc1cccc2ccccc12)c1ccccc1 | 2 | -1 | -2 | -3 | .
CCOc1ccc(/C(O)=C2/C(=O)C(=O)N(CCOCCO)C2c2cccnc2)cc1 (centres undefined) | -5 | 3 | 9.0* | -6 | 14
Cc1ccc2c(c1)N(CCCC(=O)N(C)Cc1ccccc1F)C(=O)CO2 | 0 | . | . | . | .
COc1ccc(-c2cc3ccc(OCC(C)=O)cc3oc2=O)cc1 | -5 | -120 | 1 | 0 | 5
CCc1ccc(S(=O)(=O)/N=C2/C=C(Sc3ncn[nH]3)C(=O)c3ccccc32)cc1 | . | 100* | . | . | 6
CCOC(=O)CNC(=O)N(C)[C@H]1C[C@H]2c3[nH]c4c(-c5cccc(C)c5)cccc4c3CCN2C(=O)[C@H]1[C@H](C)O | -6 | . | . | . | .
COC(=O)c1ccc(Nc2cc(C)nc(-c3ccccc3O)n2)cc1 | 25 | -20 | 45* | -4 | 1
NC(=O)c1cc(Cc2ccccc2)sc1NC(=O)c1ccco1 | 5 | -155 | 2 | -4 | 2
